RGS4 pot = RGS4 potentiation or activation; B-score at 10 µM; actives 0.92% (n = 310,000); HEK293 M3R/inducible RGS4, carbachol calcium flux Fluo4; stronger effect = lower value;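 active means B-score of the integrated calcium signal more than 4 SD below the library mean, with starting fluorescence not abnormally high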;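 further: negative B-score means reduced calcium response which marks RGS4 activation or potentiation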
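Assay system: Inducible-RGS4 HEK293 cells carrying M3 receptor | Schedule: Compound preincubation 20 min at room temperature before agonist | Signal: Kinetic calcium fluorescence imaging with Fluo4-AM dye, 2 µM | Read-out basis: B score from integrated fluorescence ratio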
MrgX1 ag = human MrgX1 receptor agonism, primary screen; Q96LB2; AID 588627; MrgX1-HEK293 cells, Fluo-4 calcium fluorescence, agonist mode; stronger effect = higher value; B-score at 10 µM; actives 0.44% (n = 310,000);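 active means calcium response B-score plate-corrected fluorescence ratio at least 3 library SD, with starting fluorescence B-score inside 5 SD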
Target sequence (Q96LB2 whole entry, looked up): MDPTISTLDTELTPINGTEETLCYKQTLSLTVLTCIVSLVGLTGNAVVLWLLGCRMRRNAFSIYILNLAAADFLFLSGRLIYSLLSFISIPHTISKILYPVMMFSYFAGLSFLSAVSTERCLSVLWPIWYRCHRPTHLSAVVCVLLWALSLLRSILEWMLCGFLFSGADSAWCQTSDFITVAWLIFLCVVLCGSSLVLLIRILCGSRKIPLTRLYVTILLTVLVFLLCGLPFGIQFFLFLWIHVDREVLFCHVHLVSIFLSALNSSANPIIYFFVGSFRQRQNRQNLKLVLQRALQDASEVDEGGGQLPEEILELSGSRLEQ
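Material: MrgX1-expressing HEK293 cells; input: 15,000 cells per well; doses: test compound given as first of three sequential additions; schedule: overnight plating before 1 h dye loading; technique: Fluo-4 NW calcium-flux fluorescence, kinetic read; evaluation: baseline-normalised fluorescence change ratio, B-scored; control set: plate-wise positive and negative controls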
RGS4 block = inhibitors of human RGS4; P49798; HEK293 M3R/RGS4 inducible, Fluo-4 calcium flux; stronger effect = higher value; triggered by carbachol at its EC20; B-score at 10 µM; actives 0.45% (n = 310,000);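 active means B-score, a plate-corrected calcium signal, over three deviations above library mean, with baseline fluorescence within five deviations of library mean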;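 further: RGS4 expression induced by doxycycline in cells with stable M3 receptor; B-score is computed from the integrated fluorescence ratio over baseline after carbachol; higher B-score means a larger calcium signal and so more RGS4 inhibition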
Target sequence (P49798 whole entry, looked up): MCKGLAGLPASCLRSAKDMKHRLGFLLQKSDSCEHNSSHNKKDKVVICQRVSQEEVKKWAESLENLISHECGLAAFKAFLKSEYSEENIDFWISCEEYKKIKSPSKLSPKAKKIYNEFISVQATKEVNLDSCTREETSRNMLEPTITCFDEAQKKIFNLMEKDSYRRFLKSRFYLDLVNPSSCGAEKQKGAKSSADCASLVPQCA
MrgX1 PAM = human MrgX1 positive allosteric modulation, primary screen | B-score at 10 µM | Q96LB2 | MrgX1-HEK293, Fluo-4 calcium flux, FDSS; stronger effect = higher value | AID 588675 | actives 0.63% (n = 310,000);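 active means plate-corrected calcium response at least 3 library SD above typical, normal starting fluorescence, not activating the receptor alone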;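 further: compound read alongside a low EC10 to EC30 dose of BAM8-22 agonist; peak minus trough fluorescence over baseline measured at the second addition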
MrgX1 antag = human MrgX1 receptor antagonism, primary screen. B-score at 10 µM. AID 588676. actives 1.3% (n = 310,000). MRGX1-HEK293 calcium flux, Fluo-4, BAM8-22 antagonism; stronger effect = lower value;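 active means calcium-response B-score plate-corrected more than 3 library SD below zero, starting fluorescence within 5 deviations, no agonist response on first addition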;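 further: peak minus trough fluorescence over baseline after final BAM8-22 challenge near maximal dose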
MrgX1 allo conf = reconfirmed allosteric activator of human MrgX1 receptor. MrgX1-HEK293, Fluo-4 calcium fluorescence, FDSS. AID 602413. actives 13% (n = 1,200). activation (ratio percentage), % at 10 µM. shares compounds with MrgX1 PAM;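 active means ratio at least 3 SD above the weak peptide control, stable starting fluorescence, no direct agonism earlier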;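 further: compound followed by low BAM8-22 agonist challenge near EC20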
HEK293 Ca flux = counter-screen for MrgX1 antagonists: effect in parental HEK293 cells. actives 2% (n = 4,000). fluorescence ratio F(max-min)/F0 at 10 µM. shares compounds with MrgX1 antag. Fluo-4 calcium fluorescence, FDSS;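 active means duplicate-averaged calcium fluorescence ratio at least three times the standard deviation of buffer wells, a nonspecific response in parental cells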
HEK293 Ca counter = counter-screen for MrgX1 allosteric activators: effect in parental HEK293 cells; shares compounds with MrgX1 antag; fluorescence ratio F(max-min)/F0 at 10 µM; parental HEK293 calcium flux, Fluo-4 fluorescence ratio; stronger effect = higher value; actives 0.4% (n = 4,000);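 active means calcium fluorescence ratio, averaged over duplicates, at least 3 SD of the buffer-well ratio, meaning a nonspecific response in receptor-free cells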;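 further: untransfected parental HEK293 lacking MrgX1 used as counterscreen for MrgX1 allosteric activators; fluorescence change taken during the second addition on a kinetic imager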
HEK293 Ca cntr2 = activity in parental HEK293 cells lacking MrgX1 receptor; Fluo-4 calcium fluorescence (FDSS); stronger effect = higher value; actives 8.7% (n = 4,000); shares compounds with MrgX1 antag; AID 624115; fluorescence ratio F(max-min)/F0 at 10 µM;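 active means calcium fluorescence ratio at least three times the spread of buffer wells, meaning a non-specific response in parental cells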
Active calls of the source: *; i = inactive; / = no result given. Compounds with a hit are over-represented: about 3.5% of the library has one in this group of screens.

SMILES | RGS4 pot | MrgX1 ag | RGS4 block | MrgX1 PAM | MrgX1 antag | MrgX1 allo conf | HEK293 Ca flux | HEK293 Ca counter | HEK293 Ca cntr2
CN(C)C(=O)c1cn(-c2ccccc2)nc1-c1cc2ccccc2o1 | i | i | i | 8.05* | i | i | i | i | i
CCSC1=C(C#N)C(c2ccc(C)o2)CC(=O)N1 (stereo unspecified) | i | i | i | i | i | / | / | / | /
O=C(c1ccc(Cl)cc1)C1CCCN(Cc2cccn2-c2cccnc2)C1 (stereo unspecified) | i | i | i | 7.52* | i | i | i | i | i
COn1c(SC2CCCCC2)nc2ccccc2c1=O | i | i | i | 29.1* | i | 49.0%* | i | i | i
Cc1cccn2cc(CCNS(=O)(=O)c3cccc([N+](=O)[O-])c3)nc12 | i | i | i | i | i | / | / | / | /
COc1ccc(-c2csc(NC(=O)c3nc(-c4ccccc4)oc3C)n2)cc1 | i | i | i | i | i | / | / | / | /
CC1(C(=O)NNC(=O)c2cccc([N+](=O)[O-])c2)CC1(Br)Br (stereo unspecified) | i | i | i | i | i | / | / | / | /
COc1ccc(Nc2cc(C)c3ccccc3n2)cc1 | i | i | i | 15.6* | i | 17.9%* | i | i | i
O=C(CS(=O)(=O)c1ccccc1)Nc1nc(-c2ccccc2)cs1 | i | i | i | 8.44* | i | i | i | i | i
CNc1nc(C)c([N+](=O)[O-])c(Nc2ccc(OC)cc2)n1 | i | i | i | i | i | / | / | / | /
O=C(NC12CC3CC(CC(C3)C1)C2)c1ccccc1O | i | i | i | 9.83* | i | i | i | i | i
CCOC(=O)C1C(=O)NC(N2CCCCC2)=NC1c1ccccc1 (stereo unspecified) | i | i | i | 8.86* | i | i | i | i | i
N=c1sccn1CC(=O)N1N=C(c2ccc(Cl)cc2)CC1c1ccco1 (stereo unspecified) | i | i | i | 20.8* | i | i | i | i | i
CSc1cccc(NS(=O)(=O)c2cn(C)cn2)c1 | i | i | i | 11.9* | i | i | i | i | i
CCSc1nc2c(c(=O)n(C)c(=O)n2C)n1Cc1ccc(Cl)cc1 | i | i | i | i | i | / | / | / | /
CC(/C=N/Nc1nc(C)cc(C)n1)=C\c1ccc(C(C)C)cc1 | i | i | i | i | i | / | / | / | /
C#CCOc1coc(COC(=O)c2ccccc2)cc1=O | i | i | i | i | i | / | / | / | /
Cc1ccc(-c2cc3onc(-c4ccccc4)c3c(=O)n2C)cc1 | / | i | / | 20.7* | i | i | i | i | i
CCc1nc2ccc(C(=O)N(C)CC(=O)Nc3ccc(Cl)c(C(F)(F)F)c3)cc2nc1CC | i | i | i | 13.7* | i | i | i | i | i
CCOC(=O)C1CCCN(S(=O)(=O)c2cc3[nH]c(=O)c(=O)[nH]c3cc2C)C1 (stereo unspecified) | i | i | i | i | i | / | / | / | /
Brc1ccc2c(c1)CNc1c(ncnc1N1CCOCC1)O2 | i | i | i | 10.5* | i | 18.3%* | i | i | i
COc1ccc(C(=S)N2CCN(c3cccc(Cl)c3)CC2)cc1 | i | i | i | i | i | / | / | / | /
CSCC[C@H](N)C(=O)N1CCC(C(=O)N[C@H](C(=O)NCc2ccccc2F)C(C)C)CC1 | i | i | i | i | i | / | / | / | /
CCOc1ccc(S(=O)(=O)n2cnc(C)c2)cc1 | i | i | i | i | i | / | / | / | /
COc1cc(OC)cc(C2=NC3(CCC(C)CC3)NC2=S)c1 (stereo unspecified) | i | i | i | 6.62* | i | i | i | i | i
SMILES | RGS4 pot | MrgX1 ag | RGS4 block | MrgX1 PAM | MrgX1 antag | MrgX1 allo conf | HEK293 Ca flux | HEK293 Ca counter | HEK293 Ca cntr2
Cc1ccccc1-n1c(SCC(=O)N(C)C2CCS(=O)(=O)C2)nc2ccccc2c1=O (stereo unspecified) | i | i | i | 14.1* | i | i | i | i | i
COc1ccc(-c2cc(C(F)(F)F)nc(SCC(=O)Nc3ccc4c(c3)OCO4)n2)cc1 | i | i | i | 9.17* | i | i | i | i | i
O=C1CC(c2ccco2)CC(O)=C1C=Nc1cc(Cl)ccc1O (stereo unspecified) | i | i | i | 10.1* | i | 41.2%* | i | i | i
CCN(CC(=O)Nc1ccc(OC)cc1)C(=O)c1cc(S(=O)(=O)N(C)C)ccc1N1CCCC1 | i | i | i | i | i | / | / | / | /
CC1CCN(C(=O)c2ccc(-c3ccccc3Cl)o2)CC1 | i | i | i | 7.64* | i | i | i | i | i
COc1ccc(Cl)cc1N(CC(=O)Nc1cccc(SC)c1)S(C)(=O)=O | i | i | i | 8.3* | i | i | i | i | i
Cc1ccc(Nc2c(-c3ccc(C)o3)nc3ncccn23)cc1 | i | i | i | i | i | / | / | / | /
CCC1=NN2C(=N)/C(=C/c3ccc(OS(=O)(=O)c4ccccc4)c(OC)c3)C(=O)N=C2S1 | i | i | i | i | i | / | / | / | /
C=CCSc1nc2ccccc2c(=O)n1C1CCOC(C)(C)C1 (stereo unspecified) | i | i | i | 11.4* | i | i | i | i | i
CCn1c(/C=C/c2ccccc2)nc2ccccc2c1=O | i | i | i | 7.71* | i | i | i | i | i
Cn1c(SCC(=O)N2CCCC2=O)nnc1-c1ccccc1F | i | i | i | 8.79* | i | i | i | i | i
CCOc1ccc(CCNC(=O)COC(=O)c2cccc(N(C)C)c2)cc1OCC | i | i | i | i | i | / | / | / | /
CCc1nnc(NC(=O)CSc2nnc(CCc3nc4ccccc4[nH]3)n2C)s1 | i | i | i | i | i | / | / | / | /
Cc1n[nH]c(C)c1S(=O)(=O)N1CCN(c2ccccn2)CC1 | i | i | i | i | i | / | / | / | /
Cc1cc(NC(=O)CCS(=O)(=O)c2nc(-c3ccccc3)cc(C(F)(F)F)n2)no1 | / | i | / | i | i | / | / | / | /

Screening data from PubChem.
